Assay results from paper PMC6990463 (Cellular physiology and biochemistry : international …, 2019).
Peptide text beside a SMILES is read from it. * marks the point of attachment. Cbz = O=C(OCc1ccccc1)*; CH2F = FC*

Columns and labels:
LC3-II = assay: Western blotting for LC3 in WM266–4 cells; assay type: cell-based, human
Procedure, shortened: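 1 × 10^6 cells seeded (WM266–4 in E-MEM, M14 in RPMI-1640; + 10% FBS) in 6 cm plates. Test compound at various doses and times; controls rapamycin 10 μM + chloroquine 5 μM, staurosporine 1 μM. Lysates blotted with polyclonal LC3 A/B antibody (1:1000); bands normalised to β-actin, as fold of untreated; n=3.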

cleaved lamin A/C = assay: Western blotting for Lamin A/C in WM266–4 cells; assay type: cell-based, human; settings: LY294002 10 μM, 2155–14 100 μM
Procedure, shortened: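 WM266–4 cells (1 × 10^6, E-MEM + 10% FBS, 6 cm plates) pre-treated after 24 h with caspase inhibitors for 3 h or autophagy inhibitors (LY294002 10 μM, hydroxychloroquine) for 1 h. Test compound given at various doses and times, with or without inhibitors; controls staurosporine 1 μM, rapamycin 10 μM + chloroquine 5 μM. Lysates blotted with polyclonal lamin A/C antibody (1:1000).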

WM266–4 = assay: Cell viability assay; assay type: cell-based, human; settings: for WM266–4 viability, inhibitor alone: 50 μM inhibitor, 72 h
sXBP1 = assay: ER stress assay; assay type: cell-based, human; settings: 60 μM STF-83010 pre-treatment 3 h
Procedure, shortened: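 WM266–4 cells (0.2 × 10^6, E-MEM + 10% FBS, 24-well) pre-treated 24 h after seeding with 60 μM STF-83010 or vehicle for 3 h. RNA extracted with TRI reagent; amplified products run on 2% agarose with GelGreen and quantified. sXBP-1 expressed as % of total XBP-1 (sXBP-1 + XBP-1).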

metastatic melanoma = settings: BRAF-mutant metastatic melanoma; cited from earlier work
PC-3 cells = settings: read-out: IC50, apoptotic cell death of PC-3 cells; cited from earlier work
WM266–4 cells = assay: Annexin V flow cytometry assay; assay type: cell-based, human; settings: 4 h, staurosporine 1 μM
Procedure, shortened: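 WM266–4 cells (1,000,000/flask, EMEM + 10% FBS + 1% pen/strep) adhered overnight. 24 h after plating, optional 2 h pre-treatment with Z-VAD-FMK 10 μM. Test compound 100 μM or staurosporine 1 μM (control) for 4, 24 and 48 h. Adherent plus floating cells pooled, Annexin V-FITC stained, and viable, necrotic, early and late apoptotic cells counted by flow cytometry.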

SKMEL28 = settings: read-out: IC50, viability SKMEL28; V600E BRAF/R24C CDK4 primary; cited from earlier work
WM115 = assay: Cell viability assay; assay type: cell-based; settings: Homo sapiens, WM-115, 72 h, read-out: IC50, viability WM115 (F)
SKMEL2 = assay: Cell viability assay; assay type: cell-based; settings: Homo sapiens, SK-MEL-2, 72 h, read-out: IC50, viability SKMEL2 (M)
Procedure, shortened: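 Cells plated in 384-well format. Test compound as a 10-point 1:3 dilution series prepared from 300 μM; dabrafenib as assay control. Incubated 72 h at 37 °C, 5% CO2. CellTiter-Glo added for 15 min at room temperature; luminescence read. Viability normalised to media-only (0%) and DMSO-treated cells (100%). S/B, CV and Z′ computed per plate.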

M14 = assay: Cell viability assay; assay type: cell-based; settings: Homo sapiens, M14, 72 h, read-out: IC50, viability M14 (M)

## O=c1cc(N2CCOCC2)oc2c(-c3ccccc3)cccc12 [LY294002]
LC3-II; LY294002 10 μM alone
  LC3-II levels, fold of untreated control: 20 fold
LC3-II; combination of LY294002 10 μM and 2155–14 100 μM
  LC3-II levels, fold of untreated control: ~ 40 fold
Cleaved lamin A/C
  effect of pre-treatment on cleaved lamin A/C levels in cells treated with 2155–14: no effect

## CC(C)[C@H](NC(=O)OCc1ccccc1)C(=O)N[C@H](C=O)Cc1ccccc1 [MDL-28170] (Cbz-Val-Phe-aldehyde)
WM266–4; caspase inhibitors 10 μM, calpain inhibitors 25 μM, 2155–14 100 μM
  WM266–4 viability 24 h after addition of 2155–14, inhibitor pre-incubation: further decreased cell viability

## O=S(=O)(N=Cc1c(O)ccc2ccccc12)c1cccs1 [STF-83010]
sXBP1
  effect on sXBP1 formation by 2155–14: inhibited

## CC(C)(C)c1nc(-c2cccc(NS(=O)(=O)c3c(F)cccc3F)c2F)c(-c2ccnc(N)n2)s1 [dabrafenib]
Metastatic melanoma
  median progression-free survival (PFS): 6.9 months

## O=c1c(O)c(-c2ccc(O)c(O)c2)oc2cc(O)cc(O)c12 [quercetin]
PC-3 cells
  IC50: 100 µM

## CN[C@@H]1C[C@H]2O[C@@](C)([C@@H]1OC)n1c3ccccc3c3c4c(c5c6ccccc6n2c5c31)C(=O)NC4 [staurosporine]
WM266–4 cells
  apoptosis detection: apoptosis was detected

## CCCS(=O)(=O)Nc1ccc(F)c(C(=O)c2c[nH]c3ncc(-c4ccc(Cl)cc4)cc23)c1F [vemurafenib]
WM266–4; Homo sapiens, WM 266-4, 72 h, read-out: IC50, viability WM266–4 (F)
  IC50: 3 ± 0.4 µM
SKMEL28
  IC50: 4.6 µM
Metastatic melanoma
  median progression-free survival (PFS): 6.9 months
WM115
  IC50: 5 ± 0.9 µM
SKMEL2
  IC50: 1.4e-06 ± 7e-07 M
M14
  IC50: 1e-06 ± 2e-07 M

## Cbz-Val-Ala-Asp-CH2F
WM266–4
  WM266–4 viability, inhibitor alone: completely inhibited cell viability

## Z-IETD-FMK: selective caspase 8 inhibitor
WM266–4
  WM266–4 viability, inhibitor alone: completely inhibited cell viability
WM266–4; 48 h, 2155–14 100 μM, caspase inhibitors 10 μM, calpain inhibitor 25 μM
  WM266–4 cells viable, 2155–14 in combination with inhibitor: 25%
